For assay [1], the system named is Mycolicibacterium smegmatis. Briefly: Antimicrobial activity against Mycobacterium smegmatis str. MC2 155 by broth dilution method. Type of assay: functional. The method, boiled down:
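M. smegmatis mc2155 grown and assayed at 37 °C in NE13 medium. Broth dilution with twofold serial dilutions, top concentration 128 μg/mL, run in triplicate. Resazurin read-out; MIC is the lowest concentration preventing the blue-to-pink change. For MBC, each well was subcultured into fresh medium before resazurin was added, then read the same way.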

A further assay relates to Staphylococcus aureus. The experiment in a line: Antimicrobial activity against Staphylococcus aureus RN4220 at 50 ug after 16 to 18 hrs by disk diffusion method. As to conditions: read-out: DIZ. Format: functional. Put shortly: (§1)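 Disk diffusion: strains grown at 37 °C in NE13 medium. Agar plates swabbed from 10^6 cells/mL suspensions; 6 mm paper disks loaded with 50 μg compound; growth-inhibition zones measured after 16−18 h.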

The subject of a further assay is Acinetobacter baumannii. Briefly: Antimicrobial activity against Acinetobacter baumannii ATCC 19606. Format: functional, organism-based. As to conditions: ATCC 19606 = CIP 70.34 = JCM 6841. The method, boiled down:
(§2)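 Disk diffusion spectrum test: agar plates swabbed from 10^6 cells/mL suspensions of each strain; 6 mm paper disks carrying 50 μg compound; inhibition zone sizes read after 16−18 h.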

Assay [2] concerns Mycobacterium tuberculosis. The experiment in a line: Antimicrobial activity against Mycobacterium tuberculosis CDC1551 by MTT assay. Type of assay: functional. Put shortly:
(§3)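 Strains were grown in Middlebrook 7H9 with 0.2% glycerol and 10% ADC; tyloxapol was omitted in assays. Inoculum of 10^5 cells/mL was exposed to 2-fold serial dilutions at 37 °C in 5% CO2 for 7 d. MTT (2.5 mg/mL) was then added for 24 h, followed by 10% Na lauryl sulfate, and OD570 read after 24 h. IC50 came from a four-parameter log2 dose-response fit, in triplicate.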

The test system of the next assay is Escherichia coli. The experiment in a line: Antimicrobial activity against Escherichia coli O157:H7. Format: functional, organism-based.
Assay [3] concerns Mycobacterium tuberculosis. Briefly: Antimicrobial activity against Mycobacterium tuberculosis H37Rv by MTT assay. Type of assay: functional, organism-based. The method, boiled down: as §3
The subject of a further assay is Micrococcus luteus. Briefly: Antimicrobial activity against Micrococcus luteus JVC1154 at 50 ug after 16 to 18 hrs by disk diffusion method. Format: functional. The following applies: read-out: DIZ. Put shortly: as §1
The test system of another assay is Pseudomonas aeruginosa. The experiment in a line: Antimicrobial activity against Pseudomonas aeruginosa PAO1. Type of assay: functional, organism-based. Put shortly:
as §2

Assay [4] has as its system Mycobacterium tuberculosis. Briefly: Antimicrobial activity against Mycobacterium tuberculosis str. Erdman by MTT assay. Type of assay: functional. Put shortly:
as §3

Another assay has as its system Salmonella typhimurium. Briefly: Antimicrobial activity against Salmonella typhimurium ATCC 14028. Format: functional, organism-based. The following applies: Salmonella enterica subsp. enterica serovar Typhimurium. The method, boiled down: as §2

SMILES strings stand for the structures. In brackets after ≈: the same amount, converted by molar mass. Activity calls are given as the source filed them. The rule behind the calls is not given here.

On to `NNC(=O)c1ccncc1` [ISONIAZID], for which it took 8 µg/mL (≈ 58.3 µM) to inhibit growth in assay [1] (MIC).

`CCCCCCCCCC[C@H](O)[C@@H]1O[C@]12C=CC(=O)O2` [RAMARIOLIDE A]: the zone of inhibition at 50 µg/disc was 15 mm in the assay on Staphylococcus aureus and 18 mm in the assay with Micrococcus luteus. Moreover, the outcome in the assay with Acinetobacter baumannii, in the assay with Escherichia coli, with Pseudomonas aeruginosa and with Salmonella typhimurium was inactive. The IC50 in [2], in assay [3] and in assay [4] was 53 µg/mL (≈ 188 µM) in each case. Moreover, the MIC in [2] turned out to be 64 µg/mL (≈ 227 µM); in assay [3] it was 64 µg/mL (≈ 227 µM); in [1], 8 µg/mL (≈ 28.3 µM); in assay [4], 64 µg/mL (≈ 227 µM).

`CN[C@@H]1[C@H](O)[C@H](NC)[C@H]2O[C@@]3(O)C(=O)C[C@@H](C)O[C@H]3O[C@@H]2[C@H]1O` [SPECTINOMYCIN] came in with an MIC in [1] of 32 µg/mL (≈ 96.3 µM).

Values taken from ChEMBL document CHEMBL2203094, “Ramariolides A-D, antimycobacterial butenolides isolated from the mushroom Ramaria cystidiophora” (J Nat Prod, 2012).
